Assay results pooled from the literature.
Target: Mitogen-activated protein kinase kinase kinase kinase 4 (MAP4K4, Homo sapiens, UniProt O95819)

| Compound | test | setting | measurement | value |
| --- | --- | --- | --- | --- |
| N#CCCc1ccc2c(c1)-c1[nH]c3ccc([N+](=O)[O-])cc3c1CC(=O)N2 | cell-free assay | 0.5 µM | remaining signal | 6.82% |
| CCCS(=O)(=O)Nc1ccc(F)c(C(=O)c2c[nH]c3ncc(-c4ccc(Cl)cc4)cc23)c1F | enzyme activity, inhibitor | 1 µM | inhibition | < 10% |
| COc1cc2c(N3CCN(C(=O)Nc4ccc(OC(C)C)cc4)CC3)ncnc2cc1OCCCN1CCCCC1 | cell-free assay | 0.5 µM | remaining signal | 96.6% |
| CC(C)(O)[C@H]1CC[C@H](Nc2ccc3ncc(-c4cccc(C(F)(F)F)c4)n3n2)CC1 | enzyme activity, inhibitor | 1 µM | remaining activity | 90.6% |
| Cc1nc(C2CCN(C(=O)c3ccc(OC(F)(F)F)cc3N)CC2)c2ncc(N3CCN(C)CC3)cc2n1 | cell-free assay, competition with immobilised ligand | 1 µM | remaining binding | 100% |
| CC(C)(C)c1nc(-c2cccc(NS(=O)(=O)c3c(F)cccc3F)c2F)c(-c2ccnc(N)n2)s1 | enzyme activity, inhibitor, radiometric | 1 µM | remaining activity | 95% |
| Cc1sc(C(=O)NC2COC2)cc1-n1cc(NC(=O)Nc2c(F)cccc2Cl)cn1 | enzyme activity, inhibitor | 10 µM | remaining activity | 93.4% |
| CO[C@@H](C)c1c(Nc2ccc([C@H](N(C)C(=O)C3CCS(=O)(=O)CC3)C(F)(F)F)cc2)cnc2cc(Cl)nn12 | cell-free assay, competition with immobilised ligand | 1 µM | remaining binding | 100% |
| Nc1nc(Nc2ccc(S(N)(=O)=O)cc2)nn1C(=O)c1c(F)cccc1F | cell-free assay | 0.5 µM | remaining signal | 83.8% |
| CCCCN(CCCC)C(=O)CN1C[C@@H](c2cc(OC)c3c(c2)OCO3)[C@H](C(=O)O)[C@H]1CC(C)(C)CCC | cell-free assay, competition with immobilised ligand | 1 µM | remaining binding | 88.9% |
| O=C(Nc1cnn(-c2csc(C(=O)NC3COC3)c2)c1)Nc1ccccc1Cl | enzyme activity, inhibitor | 5 µM | remaining activity | 81.1% |
| CN1CC(Oc2cnc(C#N)cc2-c2ccn3nc(NC(=O)C4CC4)cc3c2)C1 | enzyme activity, inhibitor | 1 µM | inhibition | 13% |
| O=C1Nc2ccc(Cl)cc2C1=Cc1cc(Cl)c(O)c(Cl)c1 | cell-free assay | 0.5 µM | remaining signal | 4.48% |
| CC(C)CC(=O)N1CCc2nc(-c3ccc(Br)cc3)nc(N(C)Cc3ccccc3)c2C1 | cell-free assay, competition with immobilised ligand | 0.1 µM | remaining binding | 84% |
| COc1cc2ncnc(Nc3ccc(Oc4ccccc4)c(C)c3C)c2cc1OC | enzyme activity, inhibitor | 1 µM | inhibition | -3% |
| O=C(O)c1cc(-c2ccc(C3CCNCC3)cc2)c2ccc(-c3ccc(C(F)(F)F)cc3)cc2c1 | cell-free assay, competition with immobilised ligand | 1 µM | remaining binding | 87% |
| CSc1nc(C)c(-c2ccnc(Nc3ccc(N4CCOCC4)cc3)c2)[nH]1 | enzyme activity, inhibitor | 10 µM | inhibition | 77.9% |
